# Measurements reported in ChEMBL document CHEMBL1140737, “Discovery of novel agonists and antagonists of the free fatty acid receptor 1 (FFAR1) using virtual screening” (J Med Chem, 2008).
# The source made the active and inactive calls. The calls are words filed in the database; no cut-off is given here.
# Key:
# [1] = biological target: T1, Free fatty acid receptor 1 (Homo sapiens, UniProt O14842); test: Agonist activity at FFAR1 expressed in HEK-EM293 cells assessed as calcium influx by FLIPR assay; assay type: functional, cell-based; conditions: for Activity: HEK293
# T1 sequence (O14842 whole entry): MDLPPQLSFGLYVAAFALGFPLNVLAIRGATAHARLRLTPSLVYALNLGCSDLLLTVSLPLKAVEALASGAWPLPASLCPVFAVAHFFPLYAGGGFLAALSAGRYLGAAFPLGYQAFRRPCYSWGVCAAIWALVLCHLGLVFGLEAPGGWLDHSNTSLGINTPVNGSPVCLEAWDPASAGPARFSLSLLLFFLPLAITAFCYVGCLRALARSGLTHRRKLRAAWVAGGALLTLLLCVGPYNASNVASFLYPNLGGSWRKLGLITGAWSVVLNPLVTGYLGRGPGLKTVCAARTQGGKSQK
# [2] = biological target: T1, Free fatty acid receptor 1; test: Activity at FFAR1 expressed in HEK-EM293 cells assessed as calcium influx relative to GW-9508 by FLIPR assay; assay type: functional, cell-based; parameters: concentration or dose not given beside the values; conditions: HEK293
# [3] = biological target: T1, Free fatty acid receptor 1; test: Antagonist activity at FFAR1 expressed in HEK-EM293 cells assessed as inhibition calcium influx by FLIPR assay; assay type: functional, cell-based, HEK293
# [4] = biological target: T1, Free fatty acid receptor 1; test: Activity at FFAR1 expressed in HEK-EM293 cells assessed as calcium influx by FLIPR assay; assay type: functional, cell-based, HEK293
# [5] = biological target: Free fatty acid receptor 1 (Homo sapiens, UniProt O14842, R183A); test: Activity at FFAR1 R183A mutant expressed in HEK-EM293 cells assessed as calcium influx by FLIPR assay; assay type: functional, cell-based, HEK293
# Chain of Free fatty acid receptor 1 (Homo sapiens, UniProt O14842, R183A) (O14842 whole entry R183A): as the sequence (O14842 whole entry) above, with R183A counted along it
# Method in brief: (§1)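 Mutant or wild-type FFAR1 cDNA transiently transfected (lipofectamine LTX/PLUS) into HEK-EM 293 cells. Cells seeded at 60 000/well one day before, then loaded with Calcium4 dye in HEPES (20 mM)-buffered HBSS. Intracellular calcium flux read by FLIPR after agonist addition; EC50 from concentration-response curves.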
# [6] = biological target: Free fatty acid receptor 1 (Homo sapiens, UniProt O14842, H86F); test: Activity at FFAR1 H86F mutant expressed in HEK-EM293 cells assessed as calcium influx by FLIPR assay; assay type: functional, cell-based, HEK293; method in brief: as §1
# Chain of Free fatty acid receptor 1 (Homo sapiens, UniProt O14842, H86F) (O14842 whole entry H86F): as the sequence (O14842 whole entry) above, with H86F counted along it
# [7] = biological target: Free fatty acid receptor 1 (Homo sapiens, UniProt O14842, L186F); test: Activity at FFAR1 L186F mutant expressed in HEK-EM293 cells assessed as calcium influx by FLIPR assay; assay type: functional, cell-based, HEK293; method in brief: as §1
# Chain of Free fatty acid receptor 1 (Homo sapiens, UniProt O14842, L186F) (O14842 whole entry L186F): as the sequence (O14842 whole entry) above, with L186F counted along it
# [8] = biological target: Free fatty acid receptor 1 (Homo sapiens, UniProt O14842, H137F); test: Activity at FFAR1 H137F mutant expressed in HEK-EM293 cells assessed as calcium influx by FLIPR assay; assay type: functional, cell-based, HEK293; method in brief: as §1
# Chain of Free fatty acid receptor 1 (Homo sapiens, UniProt O14842, H137F) (O14842 whole entry H137F): as the sequence (O14842 whole entry) above, with H137F counted along it
# [9] = biological target: Free fatty acid receptor 1 (Homo sapiens, UniProt O14842, N244A); test: Activity at FFAR1 N244A mutant expressed in HEK-EM293 cells assessed as calcium influx by FLIPR assay; assay type: functional, cell-based, HEK293; method in brief: as §1
# Chain of Free fatty acid receptor 1 (Homo sapiens, UniProt O14842, N244A) (O14842 whole entry N244A): as the sequence (O14842 whole entry) above, with N244A counted along it
# [10] = biological target: T1, Free fatty acid receptor 1; test: Antagonist activity at FFAR1 expressed in HEK-EM293 cells assessed as linoleic acid-stimulated calcium influx after 30 mins by FLIPR assay; assay type: functional, cell-based; conditions: HEK293
# [11] = Antagonist activity at TRH receptor 1 expressed in HEK-EM293 cells assessed as inhibition of thyrotropin-releasing hormone-stimulated calcium influx at 30 uM by FLIPR assay; assay type: functional; conditions: HEK293
# Method in brief: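 HEK-EM 293 cells stably expressing TRH-R1, grown with 200 µg/mL hygromycin and loaded with Calcium4. Pre-incubated with compound, up to 30 µM, then stimulated with TRH. Inhibition of the FLIPR calcium response measured.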
Compound,Activity [1],EC50 [1],Activity [2],other results
COc1ccc(CNC(=O)[C@H](C)c2ccc([N+](=O)[O-])cc2)cc1,inactive,–,–,–
O=C(O)CCCN1C(=O)/C(=C\c2cccs2)SC1=S,–,19 µM,43%,–
COc1ccc(CSc2nnc(SCc3ccc(C(=O)O)cc3)s2)cc1,–,15.1 µM,40%,–
O=C(Nc1ccccc1)c1cccc(Oc2ccc([N+](=O)[O-])cc2)c1,–,–,–,IC50 [3]: 5.3 µM
O=C(O)CCCCCN1C(=O)/C(=C\c2cccs2)SC1=S,–,7.6 µM,59%,EC50 [4]: 6.6 µM; EC50 [5]: > 30 µM; EC50 [6]: > 10 µM; EC50 [7]: 3.2 µM; EC50 [8]: 7.8 µM; EC50 [9]: > 30 µM
COC(=O)CSc1nnc(SCc2ccccc2)s1,–,16.7 µM,41%,–
O=C(O)CCN1C(=O)/C(=C\c2ccncc2)SC1=S,inactive,–,–,–
O=C(O)c1ccc(NC(=O)c2ccc(C(=O)c3ccccc3)cc2)cc1,–,16.1 µM,56%,–
O=C(Nc1ccc(OCc2ccccc2)cc1)c1cccc([N+](=O)[O-])c1,inactive,–,–,–
COc1ccc(CNC(=O)/C=C\c2ccc([N+](=O)[O-])cc2)cc1,inactive,–,–,–
O=C(O)CCN1C(=O)/C(=C\c2c[nH]c3ccccc23)SC1=S,inactive,–,–,–
O=C(O)CCCN1C(=O)/C(=C\c2ccc(F)cc2)SC1=S,–,22.6 µM,26%,–
O=C(NCc1cccc(Oc2ccccc2)c1)c1ccc([N+](=O)[O-])cc1,–,–,–,Activity [10]: Active; IC50 [3]: 2.8 µM; inhibition at 30 µM [11]: 30%
O=C(O)CSc1nnc(SCc2cccc3ccccc23)s1,–,3.6 µM,100%,EC50 [4]: 1.8 µM; EC50 [5]: ≥ 100 µM; EC50 [6]: ≥ 100 µM; EC50 [7]: 0.97 µM; EC50 [8]: 4.3 µM; EC50 [9]: ≥ 100 µM
C=CCOc1ccc(CNc2cccc(C(=O)O)c2)cc1,–,14.5 µM,49%,–
O=C(O)CCN1C(=O)/C(=C\c2cccc3ccccc23)SC1=S,inactive,–,–,–
O=C(O)CCCN1C(=O)/C(=C\c2ccc3c(c2)OCO3)SC1=S,Active,–,–,–
O=C(O)c1cccc(NCc2cccc(OCc3ccccc3)c2)c1,–,8.2 µM,52%,–
O=C(O)CCCN1C(=O)/C(=C\c2ccco2)SC1=S,–,16.8 µM,44%,–
O=C(O)c1ccc(NCc2ccc3c(c2)OCO3)cc1,–,24.6 µM,50%,–
O=C(O)CCCCCN1C(=O)/C(=C\c2cccc3ccccc23)SC1=S,–,12.2 µM,100%,–
O=C(c1ccccc1)c1ccc(NC(=O)c2ccccc2C(=O)O)cc1,inactive,–,–,–
